Test results as given in PMC12086819 (RSC Advances, 2025).
Entries after “also recorded” stand apart in the source; their conditions may differ. Like-named read-outs stand apart in the source and are kept apart here.

Tests used:
NIH-3T3 cells = assay: MTT cytotoxicity assay in non-cancerous NIH-3T3 cells; type: cell-based, mouse; settings: for IC50: Mus musculus; for cytotoxic effect on non-cancerous NIH-3T3 cells (in words): NIH-3T3 mouse embryonic fibroblast, treatment up to 48 h
How it was run: (§1)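 Cells (A549 or NIH-3T3) were seeded at 5 × 10^3 per well and grown 24 h at 37 °C, 5% CO2, then given increasing concentrations for 24 h and 48 h. DMSO/medium served as negative control and cisplatin as standard. MTT (5 mg mL−1 stock) was added for 4 h at 37 °C, formazan was dissolved in DMSO, and A595 was read. Triplicate means were used; IC50 came from dose–response inhibition curves.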

A549 cells [1] = assay: AO/EB and Hoechst 33258 staining assay; type: cell-based, human; settings: A549 cells treated at respective IC50 concentration, 24 h and 48 h
How it was run: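 A549 cells were seeded at 5 × 10^4 per well and grown 24 h at 37 °C, 5% CO2, then exposed at the respective IC50 concentration for 24 h and 48 h, alongside untreated and cisplatin controls. Staining used either AO/EB solution (100 μg per mL each) or Hoechst 33258 solution (100 μg per mL). Cells were examined and counted by fluorescence microscopy within 20 min.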

A549 cells [2] = assay: Intracellular ROS generation; type: cell-based, human; settings: IC50 concentrations, DCFH-DA, 0-24 h
How it was run: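 Cells were seeded at 3.0 × 10^4 cells per mL in 24-well plates for 24 h, then dosed at 24 h IC50 concentrations with added 100 μM H2O2 solution. After 10 μM DCFH-DA solution was added, plates were held 10 min in the dark. DCF fluorescence (ex 488/em 510 nm) was read at 0, 2, 4, 6, 8, 12 and 24 h and expressed as fold change versus untreated control. Triplicates, mean ± SD.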

A549 cells [3] = assay: MTT cytotoxicity assay against the A549 lung cancer cell line; type: cell-based, human; settings: for cytotoxic activity compared with cisplatin: MTT
How it was run: as §1

[4] = NIH3T3, 24 h, read-out: IC50 at 24 h
[5] = NIH3T3, 48 h, read-out: IC50 at 48 h

Row | SMILES | IC50 (NIH-3T3 cells; [4]) [µM] | IC50 (NIH-3T3 cells; [5]) [µM] | apoptosis induction (AO/EB and Hoechst staining) (A549 cells [1]) | DCF fluorescent intensity compared with the untreated control group (A549 cells [2]) | cytotoxic activity compared with cisplatin (A549 cells [3]) | cytotoxic effect on non-cancerous NIH-3T3 cells (in words) (NIH-3T3 cells) | fold higher activity at 48 h than at 24 h (A549 cells [3]; IC50 at 48 h vs 24 h) [fold] | reduction in cell viability (A549 cells [3]; at 24 and 48 h)
1 | Cc1cc(C)c(C2CN(C)C3(C(=O)Nc4ccccc43)C2C(=O)c2ccccc2)c(C)c1 (stereo not drawn) [4a, 3′-Benzoyl-4′-mesityl-1′-methylspiro[indoline-3,2′-pyrrolidin]-2-one] | > 100 | 25.4 ± 3.74 | apoptosis-inducing capabilities | Not much difference |  |  |  | 
2 | Cc1cc(C)c(C2CN(C)C3(C(=O)Nc4ccccc43)C2C(=O)c2ccc(Cl)cc2)c(C)c1 (stereo not drawn) [4c, 3′-(4-Chlorobenzoyl)-4′-mesityl-1′-methylspiro[indoline-3,2′-pyrrolidin]-2-one] | > 100 | > 100 |  |  | better activity than cisplatin |  |  | 
3 | Cc1cc(C)c(C2C3CCCN3C3(C(=O)Nc4ccccc43)C2C(=O)c2ccc(F)cc2)c(C)c1 (stereo not drawn) [5b, 2′-(4-Fluorobenzoyl)-1′-mesityl-1′,2′,5′,6′,7′,7a′-hexahydrospiro[indoline-3,3′-pyrrolizin]-2-one] | > 100 | 69.9 ± 1.3 |  |  | better activity than cisplatin |  |  | 
4 | Cc1ccc(C(=O)C2C(c3c(C)cc(C)cc3C)C3CCCN3C23C(=O)Nc2ccccc23)cc1 (stereo not drawn) [5e, 1′-Mesityl-2′-(4-methylbenzoyl)-1′,2′,5′,6′,7′,7a′-hexahydrospiro[indoline-3,3′-pyrrolizin]-2-one] | > 100 | > 100 | higher number of early and late apoptotic cells; also recorded: apoptosis-inducing capabilities | Not much difference |  | non-cytotoxic; also recorded: no cytotoxic effects |  | 
5 | Cc1cc(C)c(C2C3CCCN3C3(C(=O)Nc4ccccc43)C2C(=O)c2cccc(Cl)c2)c(C)c1 (stereo not drawn) [5f, 2′-(3-Chlorobenzoyl)-1′-mesityl-1′,2′,5′,6′,7′,7a′-hexahydrospiro[indoline-3,3′-pyrrolizin]-2-one] | > 100 | > 100 | higher number of early and late apoptotic cells; also recorded: apoptosis-inducing capabilities; also recorded: induces apoptosis | Not much difference |  | non-cytotoxic; also recorded: no cytotoxic effects | ~13 | 
6 | Cc1cccc(C(=O)C2C(c3c(C)cc(C)cc3C)CN(C)C23C(=O)Nc2ccccc23)c1 (stereo not drawn) [4g, 4′-Mesityl-1′-methyl-3′-(3-methylbenzoyl)spiro[indoline-3,2′-pyrrolidin]-2-one] | > 100 | 75.3 ± 0.94 |  | Not much difference |  |  |  | 
7 | Cc1ccc(C(=O)C2C(c3c(C)cc(C)cc3C)CN(C)C23C(=O)Nc2ccccc23)cc1 (stereo not drawn) [4e, 4′-Mesityl-1′-methyl-3′-(4-methylbenzoyl)spiro[indoline-3,2′-pyrrolidin]-2-one] | > 100 | > 100 |  | Not much difference | better activity than cisplatin |  |  | 
8 | Cc1cc(C)c(C2CN(C)C3(C(=O)Nc4ccccc43)C2C(=O)c2ccc(F)cc2)c(C)c1 (stereo not drawn) [4b, 3′-(4-Fluorobenzoyl)-4′-mesityl-1′-methylspiro[indoline-3,2′-pyrrolidin]-2-one] | > 100 | 32.8 ± 5.95 |  | Not much difference |  |  |  | 
9 | N.N.[Cl][Pt][Cl] [Cisplatin, cisplatin, reference compound] |  |  | distinct changes as an indication of apoptosis and cell death |  |  |  |  | 
10 | Cc1cc(C)c(C2C3CCCN3C3(C(=O)Nc4ccccc43)C2C(=O)c2ccc(Cl)cc2)c(C)c1 (stereo not drawn) [5c, 2′-(4-Chlorobenzoyl)-1′-mesityl-1′,2′,5′,6′,7′,7a′-hexahydrospiro[indoline-3,3′-pyrrolizin]-2-one] | > 100 | 72.1 ± 0.95 |  | Not much difference | better activity than cisplatin |  |  | 
11 | Cc1cc(C)c(C2C3CCCN3C3(C(=O)Nc4ccccc43)C2C(=O)c2ccccc2)c(C)c1 (stereo not drawn) [5a, 2′-Benzoyl-1′-mesityl-1′,2′,5′,6′,7′,7a′-hexahydrospiro[indoline-3,3′-pyrrolizin]-2-one] | > 100 | 72 ± 4.45 |  |  | better activity than cisplatin |  |  | 
12 | Cc1cccc(C(=O)C2C(c3c(C)cc(C)cc3C)C3CCCN3C23C(=O)Nc2ccccc23)c1 (stereo not drawn) [5g, 1′-Mesityl-2′-(3-methylbenzoyl)-1′,2′,5′,6′,7′,7a′-hexahydrospiro[indoline-3,3′-pyrrolizin]-2-one] | > 100 | > 100 |  |  | better activity than cisplatin |  |  | 
13 | Cc1cc(C)c(C2CN(C)C3(C(=O)Nc4ccccc43)C2C(=O)c2cccc(Cl)c2)c(C)c1 (stereo not drawn) [4f, 3′-(3-Chlorobenzoyl)-4′-mesityl-1′-methylspiro[indoline-3,2′-pyrrolidin]-2-one] | > 100 | > 100 |  |  |  |  |  | No substantial reduction in cell viability
14 | Cc1cc(C)c(C2C3CCCN3C3(C(=O)Nc4ccccc43)C2C(=O)c2ccc(Br)cc2)c(C)c1 (stereo not drawn) [5d, 2′-(4-Bromobenzoyl)-1′-mesityl-1′,2′,5′,6′,7′,7a′-hexahydrospiro[indoline-3,3′-pyrrolizin]-2-one] | > 100 | 42.9 ± 1.51 |  |  | better activity than cisplatin |  |  | 
15 | Cc1cc(C)c(C2CN(C)C3(C(=O)Nc4ccccc43)C2C(=O)c2ccc(Br)cc2)c(C)c1 (stereo not drawn) [4d, 3′-(4-Bromobenzoyl)-4′-mesityl-1′-methylspiro[indoline-3,2′-pyrrolidin]-2-one] | > 100 | > 100 |  |  | better activity than cisplatin |  |  | 
